In ChEMBL document CHEMBL1811814, “Synthesis and evaluation of indole, pyrazole, chromone and pyrimidine based conjugates for tumor growth inhibitory activities--development of highly efficacious cytotoxic agents” (Eur J Med Chem, 2010):

Assays:
Type in all cases: functional
Parameters in all cases: scale not given: the % may be the effect or the level left
[1] = system: SF-539; experiment: Growth inhibition of human SF539 cells assessed tumor cell growth at 10^-5 M
How it was run: (§1)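 NCI 60-human-tumor-cell-line panel screen. Each compound was tested at a single concentration of 10^-5 M, and percent growth of tumor cells was recorded for each cell line. Growth inhibition was expressed from these percent-growth values.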

[2] = system: CCRF-CEM; experiment: Growth inhibition of human CCRF-CEM cells assessed tumor cell growth at 10^-5 M; how it was run: as §1
[3] = system: SW-620; experiment: Growth inhibition of human SW620 cells assessed tumor cell growth at 10^-5 M
How it was run: (§2)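 Single-dose screen at 10^-5 M across the 60 human tumor cell line panel, run to NCI standards. The value is the percent growth of each cell line in the presence of compound. Compounds active at this dose moved on to five-concentration testing (10^-4 to 10^-8 M).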

[4] = system: HL-60(TB); experiment: Growth inhibition of human HL-60(TB) cells assessed tumor cell growth at 10^-5 M
How it was run: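 HL-60(TB), part of the 60-line panel, tested at a single concentration of 10^-5 M. The read-out is percent tumor cell growth relative to untreated growth.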

[5] = system: SN12C; experiment: Growth inhibition of human SN12C cells assessed tumor cell growth at 10^-5 M; how it was run: as §1
[6] = system: NCI-H23; experiment: Growth inhibition of human NCI-H23 cells assessed tumor cell growth at 10^-5 M; how it was run: as §1
[7] = system: EKVX; experiment: Growth inhibition of human EKVX cells assessed tumor cell growth at 10^-5 M; how it was run: as §1
[8] = system: NCI-H322M; experiment: Growth inhibition of human NCI-H322M cells assessed tumor cell growth at 10^-5 M; how it was run: as §1
[9] = system: HCT-15; experiment: Growth inhibition of human HCT15 cells assessed tumor cell growth at 10^-5 M; how it was run: as §1
[10] = system: MDA-MB-435; experiment: Growth inhibition of human MDA-MB-435 cells assessed tumor cell growth at 10^-5 M; how it was run: as §1
[11] = system: SNB-19; experiment: Growth inhibition of human SNB19 cells assessed tumor cell growth at 10^-5 M; how it was run: as §2
[12] = system: ACHN; experiment: Growth inhibition of human ACHN cells assessed tumor cell growth at 10^-5 M; how it was run: as §1
[13] = system: SF-268; experiment: Growth inhibition of human SF268 cells assessed tumor cell growth at 10^-5 M; how it was run: as §1
[14] = system: HT-29; experiment: Growth inhibition of human HT-29 cells assessed tumor cell growth at 10^-5 M; how it was run: as §1
[15] = system: IGROV-1; experiment: Growth inhibition of human IGROV1 cells assessed tumor cell growth at 10^-5 M; how it was run: as §1
[16] = system: A549; experiment: Growth inhibition of human A549 cells assessed tumor cell growth at 10^-5 M; how it was run: as §1
[17] = system: TK-10; experiment: Growth inhibition of human TK10 cells assessed tumor cell growth at 10^-5 M; how it was run: as §2
[18] = system: M14; experiment: Growth inhibition of human M14 cells assessed tumor cell growth at 10^-5 M; how it was run: as §1
[19] = Growth inhibition of human Hs 578T cells assessed tumor cell growth at 10^-5 M; how it was run: as §1
[20] = system: HCC 2998; experiment: Growth inhibition of human HCC2998 cells assessed tumor cell growth at 10^-5 M; how it was run: as §1
[21] = system: KM12; experiment: Growth inhibition of human KM12 cells assessed tumor cell growth at 10^-5 M; how it was run: as §1
[22] = system: COLO 205; experiment: Growth inhibition of human COLO205 cells assessed tumor cell growth at 10^-5 M; how it was run: as §1
[23] = system: BT-549; experiment: Growth inhibition of human BT549 cells assessed tumor cell growth at 10^-5 M; how it was run: as §1
[24] = system: PC-3; experiment: Growth inhibition of human PC3 cells assessed tumor cell growth at 10^-5 M; how it was run: as §1
[25] = system: SK-MEL-28; experiment: Growth inhibition of human SK-MEL-28 cells assessed tumor cell growth at 10^-5 M; how it was run: as §1
[26] = system: DU-145; experiment: Growth inhibition of human DU145 cells assessed tumor cell growth at 10^-5 M; how it was run: as §1
[27] = system: NCI-H522; experiment: Growth inhibition of human NCI-H522 cells assessed tumor cell growth at 10^-5 M; how it was run: as §1
[28] = system: NCI-H226; experiment: Growth inhibition of human NCI-H226 cells assessed tumor cell growth at 10^-5 M; how it was run: as §1
[29] = system: HCT-116; experiment: Growth inhibition of human HCT116 cells assessed tumor cell growth at 10^-5 M; how it was run: as §1
[30] = system: HOP-92; experiment: Growth inhibition of human HOP92 cells assessed tumor cell growth at 10^-5 M; how it was run: as §1
[31] = system: U-251; experiment: Growth inhibition of human U251 cells assessed tumor cell growth at 10^-5 M; how it was run: as §2
[32] = system: SF-295; experiment: Growth inhibition of human SF295 cells assessed tumor cell growth at 10^-5 M; how it was run: as §1
[33] = system: RXF 393; experiment: Growth inhibition of human RXF393 cells assessed tumor cell growth at 10^-5 M; how it was run: as §1
[34] = system: SK-MEL-2; experiment: Growth inhibition of human SK-MEL-2 cells assessed tumor cell growth at 10^-5 M; how it was run: as §1
[35] = system: MOLT-4; experiment: Growth inhibition of human MOLT4 cells assessed tumor cell growth at 10^-5 M; how it was run: as §1
[36] = system: LOX IMVI; experiment: Growth inhibition of human LOXIMVI cells assessed tumor cell growth at 10^-5 M; how it was run: as §1
[37] = system: UACC-62; experiment: Growth inhibition of human UACC62 cells assessed tumor cell growth at 10^-5 M; how it was run: as §2
[38] = system: 786-0; experiment: Growth inhibition of human 786-0 cells assessed tumor cell growth at 10^-5 M; how it was run: as §1
[39] = system: OVCAR-8; experiment: Growth inhibition of human OVCAR8 cells assessed tumor cell growth at 10^-5 M; how it was run: as §1
[40] = system: CAKI-1; experiment: Growth inhibition of human Caki1 cells assessed tumor cell growth at 10^-5 M; how it was run: as §1
[41] = system: MDA-MB-231; experiment: Growth inhibition of human MDA-MB-231 cells assessed tumor cell growth at 10^-5 M; how it was run: as §1
[42] = system: NCI/ADR-RES; experiment: Growth inhibition of human NCI/ADR-RES cells assessed tumor cell growth at 10^-5 M; how it was run: as §1
[43] = system: HOP-62; experiment: Growth inhibition of human HOP62 cells assessed tumor cell growth at 10^-5 M; how it was run: as §1
[44] = system: Malme-3M; experiment: Growth inhibition of human MALME-3M cells assessed tumor cell growth at 10^-5 M; how it was run: as §1
[45] = Growth inhibition of human […] cells assessed tumor cell growth at 10^-5 M; how it was run: as §1
[46] = system: SK-MEL-5; experiment: Growth inhibition of human SK-MEL-5 cells assessed tumor cell growth at 10^-5 M; how it was run: as §1
[47] = system: T47D; experiment: Growth inhibition of human T47D cells assessed tumor cell growth at 10^-5 M; how it was run: as §2
[48] = system: OVCAR-5; experiment: Growth inhibition of human OVCAR5 cells assessed tumor cell growth at 10^-5 M; how it was run: as §1
[49] = system: UACC-257; experiment: Growth inhibition of human UACC257 cells assessed tumor cell growth at 10^-5 M; how it was run: as §2
[50] = system: A498; experiment: Growth inhibition of human A498 cells assessed tumor cell growth at 10^-5 M; how it was run: as §1
[51] = system: OVCAR-3; experiment: Growth inhibition of human OVCAR3 cells assessed tumor cell growth at 10^-5 M; how it was run: as §1
[52] = system: UO-31; experiment: Growth inhibition of human UO31 cells assessed tumor cell growth at 10^-5 M; how it was run: as §2
[53] = system: SNB-75; experiment: Growth inhibition of human SNB75 cells assessed tumor cell growth at 10^-5 M; how it was run: as §2
[54] = system: NCI-H460; experiment: Growth inhibition of human NCI-H460 cells assessed tumor cell growth at 10^-5 M; how it was run: as §1
[55] = system: MDA-MB-468; experiment: Growth inhibition of human MDA-MB-468 cells assessed tumor cell growth at 10^-5 M; how it was run: as §1
[56] = system: SK-OV-3; experiment: Growth inhibition of human SKOV3 cells assessed tumor cell growth at 10^-5 M; how it was run: as §1
[57] = system: K562; experiment: Growth inhibition of human K562 cells assessed tumor cell growth at 10^-5 M; how it was run: as §1
[58] = system: OVCAR-4; experiment: Growth inhibition of human OVCAR4 cells assessed tumor cell growth at 10^-5 M; how it was run: as §1
[59] = system: MCF7; experiment: Growth inhibition of human MCF7 cells assessed tumor cell growth at 10^-5 M; how it was run: as §1

## O=C1/C(=C\c2cn(C(=O)c3c(Cl)cccc3Cl)c3ccccc23)c2ccccc2N1C(=O)c1c(Cl)cccc1Cl
[1]
  Activity: 95%
[2]
  Activity: 87%
[3]
  Activity: 117%
[4]
  Activity: 109%
[5]
  Activity: 92.7%
[6]
  Activity: 96.6%
[7]
  Activity: 99.4%
[8]
  Activity: 124%
[9]
  Activity: 65.9%
[10]
  Activity: 112%
[11]
  Activity: 97.3%
[12]
  Activity: 78.6%
[13]
  Activity: 95.7%
[14]
  Activity: 108%
[15]
  Activity: 69.9%
[16]
  Activity: 91.2%
[17]
  Activity: 101%
[18]
  Activity: 94.2%
[19]
  Activity: 152%
[20]
  Activity: 116%
[21]
  Activity: 99.3%
[22]
  Activity: 69%
[23]
  Activity: 85.3%
[24]
  Activity: 73.1%
[25]
  Activity: 103%
[26]
  Activity: 135%
[27]
  Activity: 87.4%
[28]
  Activity: 92.9%
[29]
  Activity: 82.5%
[30]
  Activity: 48.5%
[31]
  Activity: 87.1%
[32]
  Activity: 90.6%
[33]
  Activity: 113%
[34]
  Activity: 92.3%
[35]
  Activity: 84%
[36]
  Activity: 95.8%
[37]
  Activity: 63.8%
[38]
  Activity: 100%
[39]
  Activity: 94.1%
[40]
  Activity: 67.5%
[41]
  Activity: 74.3%
[42]
  Activity: 104%
[43]
  Activity: 98.7%
[44]
  Activity: 94.9%
[45]
  Activity: 75%
[46]
  Activity: 84.8%
[47]
  Activity: 91.6%
[48]
  Activity: 83.7%
[49]
  Activity: 104%
[50]
  Activity: 126%
[51]
  Activity: 96.7%
[52]
  Activity: 72%
[53]
  Activity: 88.8%
[54]
  Activity: 114%
[55]
  Activity: 126%
[56]
  Activity: 93.4%
[57]
  Activity: 85.2%
[58]
  Activity: 104%
[59]
  Activity: 84.8%
